Most compounds without a hit are left out; they make up all but 4.1% or so of the library.
hERG protect = compounds protecting human hERG from proarrhythmic drug block | Q12809 | CHO-hERG, FluxOR thallium flux, dofetilide IC70 present | activation (rescue from dofetilide block), less the hit threshold, % at 10 µM | 310,000 compounds, 0.51% hits;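 active = activation above the mean of controls blocked by dofetilide plus 5 SD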;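 note: thallium influx through hERG after potassium depolarization seen as dye fluorescence rise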
KCNK9 inh = human KCNK9 channel inhibition; 310,000 compounds, 1.2% hits; B-score at 10 µM; HEK293 KCNK9, FluxOR thallium flux fluorescence; stronger effect = lower value; AID 488922;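 active = ratio B-score over 3 SD below the library mean, with starting fluorescence within 5 SD of its mean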;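 note: negative B-score means less thallium flux so channel inhibition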
Target sequence (Q9NPC2 whole entry, looked up): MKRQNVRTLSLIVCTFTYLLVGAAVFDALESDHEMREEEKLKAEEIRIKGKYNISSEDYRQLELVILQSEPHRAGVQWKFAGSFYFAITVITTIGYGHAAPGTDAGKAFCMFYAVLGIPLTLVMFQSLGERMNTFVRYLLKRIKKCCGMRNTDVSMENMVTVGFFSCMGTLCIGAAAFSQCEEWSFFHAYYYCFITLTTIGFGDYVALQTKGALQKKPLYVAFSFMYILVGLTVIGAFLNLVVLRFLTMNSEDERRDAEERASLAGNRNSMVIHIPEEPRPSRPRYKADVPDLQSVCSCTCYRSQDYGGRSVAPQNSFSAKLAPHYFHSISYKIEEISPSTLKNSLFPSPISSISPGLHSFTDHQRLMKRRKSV
KCC2 mod = KCC2 (human) Cl- transport modulation | KCC2 cells, thallium flux FluoZin-2 fluorescence | B-score of Tl+ flux slope (higher = more flux/activation; lower = inhibition) at 10 µM | 190,000 compounds, 2.2% hits;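 active = thallium flux slope and its plate-corrected score both differing from the plate sample mean at a set confidence after two filtering rounds, in either direction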;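 note: slope of fluorescence scaled to starting intensity during 10 to 20 s after thallium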
KCNQ1 pot = potentiators or activators of human KCNQ1 potassium channel. 310,000 compounds, 0.35% hits. B-score at 10 µM. AID 2648. CHO-K1 KCNQ1, thallium flux FluxOR fluorescence; stronger effect = higher value;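 active = fluorescence ratio B-score, a plate-corrected score, at least three library SD, with initial intensity B-score within 5 SD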
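Assay system: stable KCNQ1 CHO-K1 line; medium: assay buffer, equal DMSO in all wells; timing: 90 min dye loading and 20 min compound exposure, both at room temperature; technique: kinetic FluxOR thallium fluorescence, 10-s 1-Hz baseline, 110-s post-stimulus read; read-out basis: B score of baseline-normalized fluorescence ratio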
KCNQ1 block = inhibitors of human KCNQ1 potassium channel. B-score at 10 µM. 310,000 compounds, 1.3% hits. CHO-K1 KCNQ1, FluxOR thallium flux fluorescence; stronger effect = higher value. P51787;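 active = compounds whose thallium flux B-score, printed positive for inhibition, exceeds three library SD while starting fluorescence stays within three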;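 note: channel opened by potassium depolarization with thallium stimulus after 20 min compound exposure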
KCNK3 inh = human KCNK3 channel inhibition, primary screen; O14649; CHO-KCNK3 thallium flux, FluxOR fluorescence; stronger effect = lower value; B-score at 10 µM; 340,000 compounds, 0.84% hits; AID 602410;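 active = B-score under library mean minus 4 SD, starting fluorescence ratio at most library mean plus 5 SD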;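 note: more negative B-score means stronger inhibition of thallium flux through KCNK3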
Target sequence (O14649 whole entry, looked up): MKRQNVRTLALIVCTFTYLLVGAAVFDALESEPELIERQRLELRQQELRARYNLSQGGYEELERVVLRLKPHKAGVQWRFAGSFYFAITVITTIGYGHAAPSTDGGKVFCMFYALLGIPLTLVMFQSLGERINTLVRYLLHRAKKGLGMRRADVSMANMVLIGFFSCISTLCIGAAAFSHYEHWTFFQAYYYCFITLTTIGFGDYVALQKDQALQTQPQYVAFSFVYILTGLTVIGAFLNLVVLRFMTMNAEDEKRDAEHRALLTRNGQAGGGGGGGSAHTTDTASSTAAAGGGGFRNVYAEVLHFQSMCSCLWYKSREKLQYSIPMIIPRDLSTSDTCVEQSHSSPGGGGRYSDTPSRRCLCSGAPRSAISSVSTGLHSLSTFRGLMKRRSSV
KCC2 secondary = KCC2 (human) modulation, secondary assay; 3,700 compounds, 15% hits; normalised thallium flux (F/F0 slope) at 10 µM; AID 1713; HEK293-KCC2, thallium flux, FluoZin2 fluorescence; stronger effect = higher value; shares compounds with KCC2 mod;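 active = thallium flux slope above the same plate's solvent-only control mean plus 3 SD; inconclusive = the two replicate wells disagree; inactive = no significant difference from solvent-only control wells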
KCC2 bumet counter = thallium flux persisting under bumetanide in KCC2 cells, counter-screen secondary assay; shares compounds with KCC2 mod; HEK293-KCC2 + bumetanide/ouabain, thallium flux FluoZin2; stronger effect = higher value; normalized thallium flux at 10 µM; 3,700 compounds, 49% hits;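 active = thallium entry rate above the same plate's blocked-transporter control wells by more than 3 SD; inconclusive = the two repeat wells disagree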;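 note: raw slope of fluorescence over initial fluorescence between 10 and 20 s after thallium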
KCC2 sec2 = KCC2 (human) modulation, second secondary assay; shares compounds with KCC2 mod; HEK293-KCC2, thallium flux FluoZin2 fluorescence; actives lie on both sides; F/F0 rise rate, 10–20 s post-thallium; normalized thallium flux at 10 µM; 3,700 compounds, 23% hits;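 active = thallium flux slope more than 3 SD above or below the plate's solvent-only control mean, mostly below; inconclusive = the two repeat wells disagreed; inactive = no significant shift from solvent-only controls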;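 note: raw slope with 0.1% DMSO as baseline and bumetanide as block control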
HEK293 Tl flux = counter-screen for KCC2 modulators: effect in parental HEK293 cells | shares compounds with KCC2 mod | thallium flux FluoZin2, ouabain; baseline-ratio fluorescence slope, 10–20 s after thallium | thallium flux rate (normalised fluorescence) at 10 µM | 3,700 compounds, 46% hits | AID 1716;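 active = thallium flux rate significantly above the same plate's solvent-only control wells, beyond their mean plus 3 SD; inconclusive = the two replicate wells gave conflicting results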
KCC2 ouabain = KCC2 (human) modulation, ouabain retest; shares compounds with KCC2 mod; raw Tl+ flux slope (below DMSO = inhibition, above = activation) at 10 µM; AID 1717; HEK293-KCC2, thallium flux FluoZin2 fluorescence; bidirectional: low = inhibitor, high = activator; 3,700 compounds, 48% hits;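 active = thallium flux slope beyond 3 SD from same-plate DMSO control mean in most replicates, usually higher, sometimes lower; inconclusive = repeat tests gave conflicting results; inactive = no significant difference from controls in most replicates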;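 note: slope of initial-normalized fluorescence between seconds 10 and 20 after thallium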
HEK293 Tl flux2 = parental HEK flux effect, counter-screen 2 | shares compounds with KCC2 mod | HEK293 parental, thallium flux FluoZin-2 fluorescence slope | thallium flux slope at 10 µM | 3,700 compounds, 33% hits;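 active = thallium flux slope above the same plate's solvent-control mean plus 3 SD in both duplicate wells; inconclusive = duplicate wells that disagreed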;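 note: run without ouabain in cells lacking the KCC2 cotransporter; slope of fluorescence scaled to its starting value between 10 and 20 s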
The depositor's hits bear a star; i = inactive; ? = inconclusive; . = no result given.

SMILES | hERG protect | KCNK9 inh | KCC2 mod | KCNQ1 pot | KCNQ1 block | KCNK3 inh | KCC2 secondary | KCC2 bumet counter | KCC2 sec2 | HEK293 Tl flux | KCC2 ouabain | HEK293 Tl flux2
CCC1=NN2C(=N)/C(=C\c3cccn3-c3ccc(OC)cc3)C(=O)N=C2S1 | -8 | i | 1.4 | i | i | i | . | . | . | . | . | .
Cc1nc2c(C)cccc2cc1C(=O)N/N=C/c1cccnc1 | -9 | i | -0.03 | i | i | i | . | . | . | . | . | .
COc1ccc(C2=NS(=O)(=O)N(C)C(C(=O)Nc3ccc(C)cc3)=C2)cc1 | -9 | i | . | i | i | i | . | . | . | . | . | .
COCC(C)n1c(SCc2nc3ccccc3c(=O)[nH]2)nc2ccccc2c1=O (stereo not drawn) | -15 | i | -0.085 | i | i | i | . | . | . | . | . | .
Cc1[nH]n(-c2ccccc2)c(=O)c1/C=N/N(c1ccccc1)c1ccccc1 | -5 | i | 68* | i | i | i | ? | 0.11* | 0.072* | 0.063* | 0.088* | 0.061*
C=CCn1c(SCC(=O)c2ccc(F)cc2)nnc1-c1ccc2c(c1)OCO2 | -1 | i | -3.7* | i | i | i | 0.0077 | 0.0048 | 0.031 | 0.007 | 0.015* | 0.011
O=[N+]([O-])c1ccc(NC(=S)NCCc2ccc(Cl)cc2)cc1 | -14 | i | -5* | i | 8* | i | 0.017 | 0.0031 | 0.026* | ? | 0.014 | 0.0099
O=c1c2ccccc2[nH]c(=S)n1Cc1ccccc1 | -5 | i | . | i | i | i | . | . | . | . | . | .
Cc1cc(NC(=O)CSc2nc3ccccc3c(=O)n2Cc2ccccc2)no1 | -8 | i | . | i | i | i | . | . | . | . | . | .
CC(C)(C)NC(=O)CN(C(=O)CCN1CCCc2ccccc21)C(C)(C)C | -6 | i | 0.39 | i | i | i | . | . | . | . | . | .
Nc1cc(Cl)ccc1C(=O)OCC(=O)NC(=O)NCc1ccccc1 | -2 | i | 0.94 | i | i | i | . | . | . | . | . | .
Cn1c(-c2ccc3nc(N)sc3c2)nc2cc(N)ccc21 | -15 | i | . | i | i | i | ? | ? | 0.031 | 0.0082 | 0.019 | 0.01
CC(C)C(O)C1CCN(Cc2nc(-c3cccs3)no2)CC1 (stereo not drawn) | -6 | i | -0.26 | i | i | i | . | . | . | . | . | .
CCOc1ccc(NC(=S)NNC(=O)c2ccc(Br)cc2)cc1 | -9 | i | 24* | i | 6* | i | 0.014* | 0.055* | 0.039 | ? | 0.046* | ?
CN(NC(=O)Nc1ccccc1)c1cnn(C)c(=O)c1Cl | -12 | i | -0.01 | i | i | i | . | . | . | . | . | .
CCN(CC)c1nc(N)c2c(N)nc3c(c2c1C#N)CC(c1ccccc1)O3 (stereo not drawn) | -10 | i | -0.03 | i | i | i | . | . | . | . | . | .
CCc1ccccc1NNC(=O)c1snnc1C | -6 | i | 5* | i | i | i | 0.0099 | 0.0084* | 0.033 | 0.0069 | 0.022 | 0.01
CCC(=O)Nc1cc(-c2nn(C)c(=O)c3ccccc23)ccc1N1CCOCC1 | -3 | i | . | i | i | i | . | . | . | . | . | .
CC(C)(C)C(=O)NC(=S)N1CCc2ccccc21 | -5 | i | 22* | i | i | i | 0.024* | 0.1* | 0.052* | ? | 0.066* | 0.037*
Cc1ccc(S(=O)(=O)/N=C2/NC(=O)/C(=C/c3ccc(Br)o3)S2)cc1 | -2 | i | 0.76 | i | i | i | . | . | . | . | . | .
O=C(NNC(=S)NC(=O)c1sc2ccccc2c1Cl)c1ccc(Cl)cc1 | 44* | i | 25* | 62* | i | i | 0.017* | 0.053* | ? | 0.037* | 0.052* | 0.013*
S=C(N/N=C/c1cccc2ccccc12)Nc1cccc(Cl)c1 | 5.3* | i | 3.4* | 8* | i | i | 0.0089 | 0.0069 | 0.029 | 0.012* | 0.029* | 0.01
CC1CCCCN1C(=O)NC1CC(=O)N(c2ccc3c(c2)OCCO3)C1 (stereo not drawn) | -17 | i | . | i | i | i | . | . | . | . | . | .
N#C/C(=C(/O)c1cccc(F)c1)c1nc2ccccc2s1 | -19 | i | -3* | i | i | i | 0.0089 | 0.006 | ? | 0.0077 | 0.016* | 0.011
COc1ccc(NC(=O)c2cn(-c3ccccc3)nc2-c2ccncc2)cc1 | 25* | i | 0.23 | i | i | i | . | . | . | . | . | .
SMILES | hERG protect | KCNK9 inh | KCC2 mod | KCNQ1 pot | KCNQ1 block | KCNK3 inh | KCC2 secondary | KCC2 bumet counter | KCC2 sec2 | HEK293 Tl flux | KCC2 ouabain | HEK293 Tl flux2
O=C1OCCC1Sc1ncnc2sc3c(c12)CCC3 (stereo not drawn) | -3 | i | 3.3* | i | i | i | 0.0055 | 0.024* | ? | 0.018* | ? | 0.018*
Cc1ccccc1NC(=S)N=Nc1c(O)n(C)c2ccc(S(=O)(=O)N3CCOCC3)cc12 | -5 | i | 15* | i | i | i | 0.011 | 0.07* | 0.035 | 0.023* | ? | ?
COc1cccc(COc2ccc3c(C)c(Cc4ccccc4)c(=O)oc3c2)c1 | -6 | i | . | i | i | i | . | . | . | . | . | .
CCOC(=O)C1=C(C)Nc2nnnn2C1c1ccccc1Cl (stereo not drawn) | . | . | -0.17 | . | . | i | . | . | . | . | . | .
CN(C(=O)c1cccc(NC(=O)Cc2ccc(NC(=O)C3CCCN(C(=O)C4CCCC4)C3)cc2)c1)C1CCCCC1 (stereo not drawn) | . | . | . | . | . | i | . | . | . | . | . | .
S=c1[nH]nc(Nc2cccc(Cl)c2)s1 | -11 | i | -5.8* | i | i | i | 0.0061 | 0.0051 | 0.02* | 0.0082 | ? | 0.012
Cc1c(NC(=O)CN2C(=O)c3ccccc3S2(=O)=O)c(=O)n(-c2ccccc2)n1C | -2 | i | 3.4* | i | i | i | 0.0077 | 0.0051 | 0.035 | 0.0079 | 0.021 | ?
COc1ccc(CN(Cc2ccccn2)C(=O)CN2C(=O)COc3ccccc32)cc1 | -14 | i | -2.8* | i | i | i | 0.0069 | 0.0045 | 0.024* | 0.0075 | 0.017* | 0.01
